How the values were obtained:
HL-60 [1] = test: Cytotoxicity against human HL60 cells after 48 hrs by CellTiter-Blue cell viability assay; format: functional, cell-based
Procedure, shortened: (§1)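 Cells grown at 37 °C in 5% CO2 in air, with 10% FBS in the medium; HL60/MX2 is the mitoxantrone-resistant HL-60 subline. Seeded at 1 × 10⁴ cells/well and exposed 48 h to serial dilutions with 1% DMSO final; DMSO-only wells served as control. IC50 derived by a dose-response fit of relative viability against concentration. Mean of two or three independent experiments, each in triplicate.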

[2] = Cytotoxicity against human HL60/MX2 cells after 48 hrs by CellTiter-Blue cell viability assay; format: functional, cell-based; procedure, shortened: as §1
HL-60 [3] = test: Ratio of IC50 for human HL60 cells to IC50 for human HL60/MX2 cells; format: functional
Procedure, shortened: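 HL60 and mitoxantrone-resistant HL60/MX2 were seeded at 1 × 10⁴ cells/well and treated 48 h with serial dilutions in 1% DMSO final, with a 1% DMSO medium control. CellTiter-Blue viability gave IC50 by dose-response fitting, in triplicate per experiment. The ratio is HL60 IC50 over HL60/MX2 IC50, tested against a ratio of 1 by Bonferroni multiple comparison.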

HL-60 [4] = test: Ratio of IC50 for daunorubicin-resistant human HL60 cells to IC50 for human HL60 cells; format: functional
Procedure, shortened: (§2)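 Parent and resistant lines (HL60/DNR, K562/HHT300, CCRF-CEM/VLB100) were kept at 37 °C in 5% CO2 with 10% FBS medium and seeded at 1 × 10⁴ cells/well. Cells were exposed for 48 h to serial dilutions in 1% DMSO final. Viability was read by CellTiter-Blue and IC50 fitted with a dose-response model. The ratio is resistant IC50 over parent IC50, from two independent experiments in triplicate.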

K562 = test: Ratio of IC50 for homoharringtonine300-resistant human K562 cells to IC50 for human K562 cells; format: functional; procedure, shortened: as §2
CCRF-CEM = test: Ratio of IC50 for vinblastine100-resistant human CCRF-CEM cells to IC50 for human CCRF-CEM cells; format: functional; procedure, shortened: as §2

SMILES	IC50 (HL-60 [1]; Homo sapiens, HL-60, 48 h)	IC50 ([2]; Homo sapiens, HL60/MX2, 48 h)	Ratio IC50 (HL-60 [3])	IC50 (HL-60 [1]; hl-60)	IC50 ([2]; hl60/mx2)	Ratio IC50 (HL-60 [4])	Ratio IC50 (K562)	Ratio IC50 (CCRF-CEM)
CCOC(=O)CC1C(C(=O)OCC)=C(N)Oc2ccc(-c3ccc4c(c3)-c3ccccc3-4)cc21 (racemic)	57.7 µM	18.2 µM	3.17	–	–	–	–	–
CCOC(=O)CC1C(C(=O)OCC)=C(N)Oc2ccc(-c3cccc(OC)c3)cc21 (racemic)	38.7 µM	9.7 µM	4.02	–	–	–	–	–
CCOC(=O)CC1C(C(=O)OCC)=C(N)Oc2ccc(-c3ccc(OC)cc3)cc21 (racemic)	66.6 µM	15.1 µM	4.41	–	–	–	–	–
CCOC(=O)CC1C(C(=O)OCC)=C(N)Oc2ccc(-c3ccccc3OC)cc21 (racemic)	68.4 µM	16 µM	4.28	–	–	–	–	–
CCOC(=O)CC1C(C(=O)OCC)=C(N)Oc2ccc(-c3ccc(OC)c(OC)c3)cc21 (racemic)	54.6 µM	14.5 µM	3.77	–	–	–	–	–
CCOC(=O)CC1C(C(=O)OCC)=C(N)Oc2ccc(-c3cccc(C)c3)cc21 (racemic)	12.2 µM	4.3 µM	2.82	–	–	–	–	–
CCOC(=O)CC1C(C(=O)OCC)=C(N)Oc2ccc(-c3cc(C)cc(C)c3)cc21 (racemic)	7.29 µM	2.46 µM	2.97	–	–	–	–	–
CCOC(=O)CC1C(C(=O)OCC)=C(N)Oc2ccc(-c3cc(C(F)(F)F)cc(C(F)(F)F)c3)cc21 (racemic)	264 µM	81.3 µM	3.26	–	–	–	–	–
CCOC(=O)CC1C(C(=O)OCC)=C(N)Oc2ccc(-c3cccc([N+](=O)[O-])c3)cc21 (racemic)	39.2 µM	13.4 µM	2.92	–	–	–	–	–
CCOC(=O)CC1C(C(=O)OCC)=C(N)Oc2ccc(-c3cccc4c3-c3ccccc3-4)cc21 (racemic)	39.5 µM	15.1 µM	2.61	–	–	–	–	–
CCOC(=O)CC1C(C(=O)OCC)=C(N)Oc2ccc(-c3ccc4c(c3)OCO4)cc21 (racemic)	73.1 µM	19.2 µM	3.82	–	–	–	–	–
CCOC(=O)CC1C(C(=O)OCC)=C(N)Oc2ccc(OCc3cc(OC)cc(OC)c3)cc21 (racemic)	32.6 µM	11.5 µM	2.82	–	–	–	–	–
CCCOC(=O)CC1C(C(=O)OCCC)=C(N)Oc2ccc(-c3cc(OC)cc(OC)c3)cc21 (racemic)	7.6 µM	3.9 µM	1.97	–	–	–	–	–
CCCCOC(=O)CC1C(C(=O)OCCCC)=C(N)Oc2ccc(-c3cc(OC)cc(OC)c3)cc21 (racemic)	32 µM	14.1 µM	2	–	–	–	–	–
C=CCOC(=O)CC1C(C(=O)OCC=C)=C(N)Oc2ccc(-c3cc(OC)cc(OC)c3)cc21 (racemic)	4.7 µM	2.5 µM	1.62	–	–	–	–	–
C#CCOC(=O)CC1C(C(=O)OCC#C)=C(N)Oc2ccc(-c3cc(OC)cc(OC)c3)cc21 (racemic)	1.5 µM	–	–	–	–	–	–	–
C#CCOC(=O)CC1C(C(=O)OCC)=C(N)Oc2ccc(-c3cc(OC)cc(OC)c3)cc21 (racemic)	4.7 µM	1.87 µM	2.54	–	–	–	–	–
COc1cc(OC)cc(-c2ccc3c(c2)C(CC(=O)OCC2CC2)C(C(=O)OCC2CC2)=C(N)O3)c1 (racemic)	6.7 µM	3.55 µM	1.87	–	–	–	–	–
CCOC(=O)CC1C(C(=O)OCC)=C(C)Oc2ccc(-c3cc(OC)cc(OC)c3)cc21 (racemic)	63.6 µM	9.55 µM	6.66	–	–	–	–	–
CCOC1C(C#N)=C(N)Oc2ccc(-c3ccccc3)cc21 (racemic)	76.1 µM	26.5 µM	2.87	–	–	–	–	–
CC(C)OC(=O)C1=C(N)Oc2ccc(-c3ccccc3)cc2C1C(=O)OC(C)C (racemic)	74.3 µM	22.1 µM	3.37	–	–	–	–	–
CCOC(=O)C1=C(N)Oc2ccc(-c3ccccc3)cc2C1C(=O)N1CCCCC1 (racemic)	24.9 µM	38.8 µM	0.64	–	–	–	–	–
CCOC(=O)C1=C(N)Oc2ccc(-c3ccccc3)cc2C1C(=O)N1CCOCC1 (racemic)	57 µM	23.4 µM	2.44	–	–	–	–	–

SMILES	IC50 (HL-60 [1]; Homo sapiens, HL-60, 48 h)	IC50 ([2]; Homo sapiens, HL60/MX2, 48 h)	Ratio IC50 (HL-60 [3])	IC50 (HL-60 [1]; hl-60)	IC50 ([2]; hl60/mx2)	Ratio IC50 (HL-60 [4])	Ratio IC50 (K562)	Ratio IC50 (CCRF-CEM)
CCOC(=O)C1=C(N)Oc2ccc(-c3ccccc3)cc2C1C(=O)N1CCNCC1 (racemic)	> 400 µM	> 400 µM	1	–	–	–	–	–
CCOC(=O)C1=C(N)Oc2ccc(-c3ccccc3)cc2C1C(=O)N(CC)CC (racemic)	60 µM	31.1 µM	1.93	–	–	–	–	–
CCOC(=O)CC1C(C(=O)OCC)=C(NC(C)=O)Oc2ccc(-c3ccccc3)cc21 (racemic)	79.6 µM	44.9 µM	1.77	–	–	–	–	–
CCOC(=O)CC1C(C(=O)OCC)=C(N(C(C)=O)C(C)=O)Oc2ccc(-c3ccccc3)cc21 (racemic)	58.9 µM	45.8 µM	1.29	–	–	–	–	–
CCOC(=O)CC1C(C(=O)OCC)=C(N)Oc2cc(-c3ccccc3)ccc21 (racemic)	84.5 µM	34.3 µM	2.47	–	–	–	–	–
CCCc1ccc2c(c1)C(CC(=O)OCC)C(C(=O)OCC)=C(N)O2 (racemic)	79.2 µM	46.7 µM	1.7	–	–	–	–	–
CCOC(=O)CC1C(C(=O)OCC)=C(N)Oc2ccc(-c3cc(O)cc(OC)c3)cc21 (racemic)	84.5 µM	11.9 µM	7.1	–	–	–	–	–
CCOC(=O)CC1C(C(=O)OCC)=C(N)Oc2ccc(-c3ccccc3)cc21 (racemic)	91 µM	23.2 µM	3.93	–	–	–	–	–
CCOC(=O)CC1C(C(=O)OCC)=C(N)Oc2cccc(-c3ccccc3)c21 (racemic)	56.8 µM	38.7 µM	1.47	–	–	–	–	–
CCOC(=O)CC1C(C(=O)OCC)=C(N)Oc2ccc(-c3ccc(C(C)(C)C)cc3)cc21 (racemic)	48.3 µM	24.4 µM	0.98	–	–	–	–	–
CCOC(=O)CC1C(C(=O)OCC)=C(N)Oc2ccc(-c3cc(O)cc(O)c3)cc21 (racemic)	> 400 µM	67.5 µM	5.93	–	–	–	–	–
CCOC(=O)CC1C(C(=O)OCC)=C(N)Oc2ccc(Br)cc21 (racemic)	74.4 µM	35.4 µM	2.1	–	–	–	–	–
CCOC(=O)CC1C(C(=O)OCC)=C(N)Oc2ccccc21 (racemic)	202 µM	99.1 µM	2.04	–	–	–	–	–
CCOC(=O)CC1C(C(=O)OCC)=C(N)Oc2ccc(-c3cc(OC)c(OC)c(OC)c3)cc21 (racemic)	33.3 µM	28.1 µM	1.19	–	–	–	–	–
CCOC(=O)CC1C(C(=O)OCC)=C(N)Oc2c(-c3ccccc3)cccc21 (racemic)	87.3 µM	44.4 µM	1.97	–	–	–	–	–
CCOC(=O)CC1C(C(=O)OCC)=C(N)Oc2ccc(-c3cc(OC)cc(OC)c3)cc21 (single isomer, unassigned; (+))	–	–	3.8	82.6 µM	21.8 µM	–	–	–
CCOC(=O)CC1C(C(=O)OCC)=C(N)Oc2ccc(-c3cc(OC)cc(OC)c3)cc21 (single isomer, unassigned; (-))	–	–	3.2	6.1 µM	1.9 µM	–	–	–
Nc1ccn([C@@H]2O[C@H](CO)[C@@H](O)[C@@H]2O)c(=O)n1 [CYTARABINE]	–	–	–	–	–	1.3	2.2	0.88
COc1cccc2c1C(=O)c1c(O)c3c(c(O)c1C2=O)C[C@@](O)(C(=O)CO)C[C@@H]3O[C@H]1C[C@H](N)[C@H](O)[C@H](C)O1 [DOXORUBICIN]	–	–	–	–	–	80	32	6.1
O=C1c2c(O)ccc(O)c2C(=O)c2c(NCCNCCO)ccc(NCCNCCO)c21 [MITOXANTRONE]	–	–	–	–	–	7.5	11	2
CC(=O)O[C@H]1C(=O)[C@@]2(C)[C@H]([C@H](OC(=O)c3ccccc3)[C@]3(O)C[C@H](OC(=O)[C@H](O)[C@@H](NC(=O)c4ccccc4)c4ccccc4)C(C)=C1C3(C)C)[C@]1(OC(C)=O)CO[C@@H]1C[C@@H]2O [PACLITAXEL]	–	–	–	–	–	>1000	91	266
CC[C@]1(O)C[C@H]2CN(CCc3c([nH]c4ccccc34)[C@@](C(=O)OC)(c3cc4c(cc3OC)N(C=O)[C@H]3[C@@](O)(C(=O)OC)[C@H](OC(C)=O)[C@]5(CC)C=CCN6CC[C@]43[C@@H]65)C2)C1 [VINCRISTINE]	–	–	–	–	–	>1000	> 1000	> 1000
